Test results taken from ChEMBL document CHEMBL1125740, “Heterocyclic quinones. 17. A new in vivo active antineoplastic drug: 6,7-bis(1-aziridinyl)-4-[[3-(N,N-dimethylamino)propyl]amino]-5,8- quinazolinedione” (J Med Chem, 1991).
“And” between values parts separate entries of the source, which are not always exact repeats. Identical values can stand only once.

How the values were obtained:
B16 [1] = assay: Compound was evaluated in vivo for antitumor activity against B16 melanoma after injecting the compound intravenously for median tumor burden; format: functional, Mus musculus
Summary of the method: (§1)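 30-60 mg tumor fragments implanted sc by trocar on day 0 into C57Bl/6-derived hosts (B16) or C3H/He-derived hosts (16/C). Drug given iv on days 6, 9 and 13 (B16) or 6, 9 and 12 (16/C), 10 mice per group. Tumors measured by caliper. T/C % taken from median tumor burden of treated vs control groups on day 15 (B16) or day 14 (16/C). Body weight change per mouse recorded at nadir.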

B16 [2] = assay: Compound was evaluated in vivo for antitumor activity against […] B16 melanoma 2 after injecting the compound intravenously for optimal dose; format: functional, Mus musculus
[3] = Compound was evaluated in vivo for antitumor activity against Glasgow osteogenic sarcoma after injecting the compound intravenously for toxicity related death.; format: functional, Mus musculus
Summary of the method: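 Glasgow osteogenic sarcoma in C57Bl/6-derived hosts: 30-60 mg fragments implanted sc by trocar on day 0. Drug given iv on days 3, 6 and 9, 7 mice per group. Tumors measured by caliper. Median tumor burden recorded on day 10. Body weight change per mouse recorded at nadir. Toxicity-related deaths counted.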

L1210 [4] = assay: Compound was evaluated in vivo for antitumor activity after intraperitoneal administration against L1210(935) for total dose at an optimal dose of 0.5 mg/kg/injection at 1,4,7,11day schedule.; format: functional, Mus musculus
Summary of the method: (§2)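 L1210 leukemia, maintained in DBA/2 mice, was given ip as 10⁵ cells on day 0 to F1 hybrid or strain-of-origin mice over 18 g, in groups of 8. Dosing was ip from day 1, and mortality was checked daily. Median day of death counts dying mice only. %ILS = 100×(treated − control median day of death)/control median. Tumor-free survivors were counted on day 60. Weight change is g/mouse at nadir.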

L1210 [5] = assay: Compound was evaluated in vivo for antitumor activity after intraperitoneal administration against L1210(935) for mortality range at an optimal dose of 0.25 mg/kg/injection at 1,4,7,11day schedule.; format: functional, Mus musculus; summary of the method: as §2
L1210 [6] = assay: Compound was evaluated in vivo for antitumor activity after intraperitoneal administration against L1210(935) for mortality range at an optimal dose of 0.5 mg/kg/injection at 1,4,7,11day schedule.; format: functional, Mus musculus; summary of the method: as §2
L1210 [7] = assay: Compound was evaluated in vivo for antitumor activity after intraperitoneal administration against L1210(935) for mortality range at an optimal dose of 0.5 mg/kg/injection at 1 day schedule.; format: functional, Mus musculus; summary of the method: as §2
L1210 [8] = assay: Compound was evaluated in vivo for antitumor activity after intraperitoneal administration against L1210(935) for total dose at an optimal dose of 1 mg/kg/injection at 1 day schedule.; format: functional, Mus musculus; summary of the method: as §2
L1210 [9] = assay: Compound was evaluated in vivo for antitumor activity after intraperitoneal administration against L1210(935) for median day of death at an optimal dose of 0.2 mg/kg/injection at 1-4 day schedule.; format: functional, Mus musculus; summary of the method: as §2
L1210 [10] = assay: Compound was evaluated in vivo for antitumor activity after intraperitoneal administration against L1210(935) for median day of death at an optimal dose of 0.4 mg/kg/injection at 1-4 day schedule.; format: functional, Mus musculus; summary of the method: as §2
L1210 [11] = assay: Compound was evaluated in vivo for antitumor activity after intraperitoneal administration against L1210(935) for tumor free survivors at an optimal dose of 0.5 mg/kg/injection at 1,4,7,11 day schedule.; format: functional, Mus musculus; summary of the method: as §2
L1210 [12] = assay: Compound was evaluated in vivo for antitumor activity after intraperitoneal administration against L1210(935) for mortality range at an optimal dose of 0.1 mg/kg/injection at 1-4 day schedule.; format: functional, Mus musculus; summary of the method: as §2
L1210 [13] = assay: Compound was evaluated in vivo for antitumor activity after intraperitoneal administration against L1210(935)for change in body weight at an optimal dose of 1 mg/kg/injection at 1 day schedule.; format: functional, Mus musculus; summary of the method: as §2
L1210 [14] = assay: Compound was evaluated in vivo for antitumor activity after intraperitoneal administration against L1210(935)for % increase in life span at an optimal dose of 0.4 mg/kg/injection at 1-4 day schedule.; format: functional; details: Mus musculus, L1210, ip; summary of the method: as §2
P388 [15] = assay: Compound was evaluated in vivo for antitumor activity after intraperitoneal administration against P388 (1303) for % increase in life span at an optimal dose of 0.75 mg/kg/injection; format: functional; details: Mus musculus, P388, ip
P388 [16] = assay: Compound was evaluated in vivo for antitumor activity after intraperitoneal administration against P388 (1313) for mortality range at an optimal dose of 1 mg/kg/injection; format: functional, Mus musculus
P388 [17] = assay: Compound was evaluated in vivo for antitumor activity after intraperitoneal administration against P388/L-PAM(14) for median day of death at an optimal dose of 0.125 mg/kg/injection at 1,4,7,11 day schedule.; format: functional, Mus musculus
P388 [18] = assay: Compound was evaluated in vivo for antitumor activity after intraperitoneal administration against P388/L-PAM(14) for median day of death at an optimal dose of 0.25 mg/kg/injection at 1,4,7,11 day schedule.; format: functional, Mus musculus
P388 [19] = assay: Compound was evaluated in vivo for antitumor activity after intraperitoneal administration against P388/L-PAM(14) for median day of death at an optimal dose of 1 mg/kg/injection; format: functional, Mus musculus
P388 [20] = assay: Compound was evaluated in vivo for antitumor activity after intraperitoneal administration against P388/L-PAM(14) for mortality range at an optimal dose of 0.1 mg/kg/injection at 1,2,3,4 day schedule.; format: functional, Mus musculus
P388 [21] = assay: Compound was evaluated in vivo for antitumor activity after intraperitoneal administration against P388/L-PAM(14) for tumor free survivors at an optimal dose of 1 mg/kg/injection; format: functional, Mus musculus
P388 [22] = assay: Compound was evaluated in vivo for antitumor activity after intraperitoneal administration against P388/L-PAM(14) for total dose at an optimal dose of 0.1 mg/kg/injection at 1,2,3,4 day schedule.; format: functional, Mus musculus
P388 [23] = assay: Compound was evaluated in vivo for antitumor activity after intraperitoneal administration against P388/L-PAM(12) for tumor free survivors at an optimal dose of 0.75 mg/kg/injection; format: functional, Mus musculus
P388 [24] = assay: Compound was evaluated in vivo for antitumor activity after intraperitoneal administration against P388/L-PAM(14) for mortality range at an optimal dose of 1 mg/kg/injection; format: functional, Mus musculus
P388 [25] = assay: Compound was evaluated in vivo for antitumor activity after intraperitoneal administration against P388/L-PAM(14) for % increase in life span at an optimal dose of 0.5 mg/kg/injection at 1,4,7,11 day schedule.; format: functional; details: Mus musculus, P388, ip
P388 [26] = assay: Compound was evaluated in vivo for antitumor activity after intraperitoneal administration against P388 (1313) for change in body weight at an optimal dose of 0.4 mg/kg/injection; format: functional, Mus musculus
P388 [27] = assay: Compound was evaluated in vivo for antitumor activity after intraperitoneal administration against P388 (1313) for % increase in life span at an optimal dose of 0.25 mg/kg/injection; format: functional; details: Mus musculus, P388, ip
P388 [28] = assay: Compound was evaluated in vivo for antitumor activity after intraperitoneal administration against P388 (1313) for % increase in life span at an optimal dose of 0.5 mg/kg/injection; format: functional; details: Mus musculus, P388, ip
P388 [29] = assay: Compound was evaluated in vivo for antitumor activity after intraperitoneal administration against P388 (1313) for change in body weight at an optimal dose of 0.2 mg/kg/injection; format: functional, Mus musculus
[30] = Compound was evaluated in vivo for antitumor activity against colon adenocarcinoma 38 after injecting the compound intravenously for toxicity related death.; format: functional, Mus musculus
[31] = Compound was evaluated in vivo for antitumor activity against mammary adenocarcinoma 16/C after injecting the compound intravenously for toxicity related death.; format: functional, Mus musculus; summary of the method: as §1

CN(C)CCCNc1ncnc2c1C(=O)C(N1CC1)=C(N1CC1)C2=O
Tumor burden (B16 [1]): 2002 mg and 3807 mg
Optimal dose (B16 [2]): 0.2 mg/kg
Toxicity [3]: 0
Total dose (L1210 [4]): 2 mg/kg
Mortality (L1210 [5]): 14 days
Mortality (L1210 [6]): 18 days
Mortality (L1210 [7]): 16 days
Total dose (L1210 [8]): 1 mg/kg
Median day of death (L1210 [9]): 14
Median day of death (L1210 [10]): 14
Survivors (L1210 [11]): 1
Mortality (L1210 [12]): 14 days
Change in body weight (L1210 [13]): 0.6 g mouse-1
ILS at 0.4 mg/kg (L1210 [14]): 27%
ILS at 0.75 mg/kg (P388 [15]): 68%
Mortality (P388 [16]): 24 days
Median day of death (P388 [17]): 15.5
Median day of death (P388 [18]): 16.5
Median day of death (P388 [19]): 19
Mortality (P388 [20]): 21 days
Survivors (P388 [21]): 0
Total dose (P388 [22]): 0.4 mg/kg
Survivors (P388 [23]): 0
Mortality (P388 [24]): 26 days
ILS at 0.5 mg/kg (P388 [25]): 61%
Change in body weight (P388 [26]): -0.9 g mouse-1
ILS at 0.25 mg/kg (P388 [27]): 58%
ILS at 0.5 mg/kg (P388 [28]): 108%
Change in body weight (P388 [29]): 1.3 g mouse-1
Toxicity [30]: 0
Toxicity [31]: 0
Toxicity related death [31]: 0
